Measured values taken from ChEMBL document CHEMBL1144642, “Antiproliferative activity of 2-alkyl-4-halopiperidines and 2-alkyl-4-halo-1,2,5,6-tetrahydropyridines in solid tumor cell lines” (2007).

Key:
Format in all cases: functional
A2780 = test: Antiproliferative activity against human A2780 cells after 48 hrs by SRB assay; conditions: A2780, 48 h
Method in brief: (§1)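 NCI protocol, SRB read-out after 48 h continuous drug exposure. GI50, TGI and LC50 derived; 100 μM was the top concentration tested, with TGI and LC50 reported only when under 100 μM. GI50 values are means of two to four experiments ± standard deviation.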

WiDr [1] = test: Antiproliferative activity against human WiDr cells after 48 hrs by SRB assay; method in brief: as §1
SW1573 [2] = test: Antiproliferative activity against human SW1573 cells after 48 hrs by SRB assay; conditions: SW1573, 48 h; method in brief: as §1
WiDr [3] = test: Cell cycle arrest in human WiDr cells assessed as accumulation at G2/M phase at 20 uM after 24 hrs relative to control
Method in brief: (§2)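 Cells seeded at 0.7–1 × 10⁶ per well and left 24 h, then exposed 24 h to 10 or 20 μM beside untreated controls. Trypsinized, fixed in ice-cold 70% ethanol overnight at −20 °C, treated with RNAse and propidium iodide 30 min at 37 °C in the dark. DNA content read by flow cytometry (25,000 cells/sample); G2/M percentage compared with control.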

SW1573 [4] = test: Cell cycle arrest in human SW1573 cells assessed as accumulation at G2/M phase at 10 uM after 24 hrs relative to control; method in brief: as §2
WiDr [5] = test: Cell cycle arrest in human WiDr cells assessed as accumulation at G2/M phase at 10 uM after 24 hrs relative to control; method in brief: as §2
SW1573 [6] = test: Cell cycle arrest in human SW1573 cells assessed as accumulation at G2/M phase at 20 uM after 24 hrs relative to control; method in brief: as §2

SMILES	GI50 (A2780) [µM]	GI50 (SW1573 [2]) [µM]	GI50 (WiDr [1]) [µM]	further results
CCCCCCCC1C=C(Cl)CCN1S(=O)(=O)c1ccc(C)cc1 (centres undefined)	92	49	50	–
Cc1ccc(S(=O)(=O)N2CCC(Cl)=CC2c2ccccc2)cc1 (centres undefined)	17	16	18	LC50 (50% lethal concentration) (A2780): 86 µM; TGI (A2780): 42 µM; LC50 (50% lethal concentration) (WiDr [1]): 91 µM; TGI (WiDr [1]): 77 µM; LC50 (SW1573 [2]): 87 µM; TGI (SW1573 [2]): 37 µM
Cc1ccc(S(=O)(=O)N2CCC(Br)=CC2CC(C)C)cc1 (centres undefined)	36	26	16	–
Cc1ccc(S(=O)(=O)N2CCC(Br)=CC2c2ccccc2)cc1 (centres undefined)	49	54	29	–
Cc1ccc(S(=O)(=O)N2CC[C@@H](Cl)C[C@@H]2C2CCCCC2)cc1	72	53	15	–
Cc1ccc(S(=O)(=O)N2CC[C@@H](Cl)C[C@@H]2Cc2ccccc2)cc1	19	12	20	TGI (A2780): 50 µM; TGI (SW1573 [2]): 66 µM
CCCCCCC[C@H]1C[C@H](Cl)CCN1S(=O)(=O)c1ccc(C)cc1	> 100	> 100	54	–
Cc1ccc(S(=O)(=O)N2CCC(Cl)CC2)cc1	> 100	> 100	> 100	–
Cc1ccc(S(=O)(=O)N2CCC(Br)=CC2Cc2ccccc2)cc1 (centres undefined)	27	21	24	TGI (A2780): 77 µM; TGI (WiDr [1]): 71 µM; TGI (SW1573 [2]): 78 µM
Cc1ccc(S(=O)(=O)N2CC=C(Cl)CC2)cc1	> 100	> 100	> 100	–
Cc1ccc(S(=O)(=O)N2CCC(Cl)=CC2Cc2ccccc2)cc1 (centres undefined)	4.8	6.6	3.3	LC50 (50% lethal concentration) (WiDr [1]): 79 µM; TGI (WiDr [1]): 14 µM; Activity (WiDr [3]): 81%; Activity (SW1573 [4]): 25%; Activity (WiDr [5]): 53%; Activity (SW1573 [6]): 38%

Second part, led by results:

GI50 (A2780) [µM]	GI50 (SW1573 [2]) [µM]	SMILES	GI50 (WiDr [1]) [µM]	further results
36	19	Cc1ccc(S(=O)(=O)N2CC[C@@H](Cl)C[C@@H]2CC(C)C)cc1	22	–
39	62	Cc1ccc(S(=O)(=O)N2CCC(Cl)=CC2C2CCCCC2)cc1 (centres undefined)	24	–
39	22	Cc1ccc(S(=O)(=O)N2CC[C@@H](Br)C[C@@H]2CC(C)C)cc1	14	–
> 100	82	Cc1ccc(S(=O)(=O)N2CC[C@@H](Br)C[C@@H]2C2CCCCC2)cc1	14	–
> 100	> 100	Cc1ccc(S(=O)(=O)N2CC[C@@H](Br)C[C@@H]2c2ccccc2)cc1	36	–
63	73	Cc1ccc(S(=O)(=O)N2CC[C@@H](Br)C[C@@H]2Cc2ccccc2)cc1	37	–
> 100	> 100	Cc1ccc(S(=O)(=O)N2CC=C(Br)CC2)cc1	> 100	–
44	65	Cc1ccc(S(=O)(=O)N2CCC(Br)=CC2C2CCCCC2)cc1 (centres undefined)	18	–
> 100	> 100	Cc1ccc(S(=O)(=O)N2CCC(Br)CC2)cc1	> 100	–
> 100	> 100	Cc1ccc(S(=O)(=O)N2CC[C@@H](Cl)C[C@@H]2c2ccccc2)cc1	37	–
> 100	> 100	CCCCCCC[C@H]1C[C@H](Br)CCN1S(=O)(=O)c1ccc(C)cc1	> 100	–
> 100	49	CCCCCCCC1C=C(Br)CCN1S(=O)(=O)c1ccc(C)cc1 (centres undefined)	40	–
35	31	Cc1ccc(S(=O)(=O)N2CCC(Cl)=CC2CC(C)C)cc1 (centres undefined)	21	–
